Changes are numbered by the printed parent chain. Names may count otherwise.
Experiments:
Acb2 [1] = target: T1, Acb2 (Pseudomonas phage PaMx33, UniProt A0A1C8HPQ3); assay: Isothermal titration calorimetry; type: binding
Acb2 K26A = Acb2 K26A (Pseudomonas phage PaMx33, UniProt A0A1C8HPQ3, K26A); assay: ITC / native PAGE binding of 3’,3’-cGAMP to Acb2 K26A mutant; settings: ITC and native PAGE
CapV [2] = target: CapV (Pseudomonas aeruginosa, UniProt P0DX85); assay: Fluorogenic biochemical assay for CapV phospholipase activity; set-up: species or system P. aeruginosa BWHPSA011 (Pa011); settings: 3’,3’-cGAMP 0.025-0.8 μM, other cyclic dinucleotides 0.8 μM
Acb2 [3] = target: T1, Acb2; assay: HPLC assay of cyclic dinucleotide sequestering by Acb2; type: binding; settings: 40 μM Acb2 pre-incubated with 4 μM cyclic dinucleotide
[4] = system: Acb2 homolog from E. coli phage T4 (gene vs.4); settings: cited from earlier work
Acb2 Y11A = Acb2 Y11A (Pseudomonas phage PaMx33, UniProt A0A1C8HPQ3, Y11A); assay: ITC / native PAGE binding of 3’,3’-cGAMP to Acb2 Y11A mutant; settings: ITC and native PAGE
Acb2 [5] = target: T1, Acb2; assay: Native-PAGE assay of Acb2 with cyclic dinucleotides; type: binding; settings: Acb2 14.3 μM, cyclic dinucleotide 1.8-7.2 μM
Procedure, shortened: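 Purified Acb2 (14.3 μM) preincubated 10 min at 18°C with cyclic dinucleotide at 1.8, 3.6 or 7.2 μM. Mixtures resolved on 5% native polyacrylamide gels and stained with Coomassie blue.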

crystal structure = target: the molecule itself; assay: crystal structure
Pa011 CBASS immunity = assay: Plaque assays with PaMx41 phage on Pa011 WT; type: cell-based, Pseudomonas aeruginosa; settings: variant overexpressed in Pa011 WT, in the presence of CBASS
Procedure, shortened: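 gp24 variants expressed episomally from arabinose-inducible, gentamicin-selected pHERD30T in Pa011 WT and ΔCBASS. Overnight culture (150 μl) mixed with top agar on LB agar. Phage lysate 10-fold serially diluted and spotted (2 μl) onto the solidified top agar; plates incubated at 37°C and titre read from plaques.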

[6] = system: 3’,3’-cGAMP levels in phage-infected Pa011 cells; assay: Intracellular 3’,3’-cGAMP measurements by ELISA in phage-infected Pa011 cells; type: cell-based, Pseudomonas aeruginosa; settings: overexpression in phage-infected Pa011 WT cells
CapV [7] = target: T2, CapV (Pseudomonas aeruginosa, UniProt P0DX85); assay: Gel filtration assay of Acb2 with CapV; type: binding, P. aeruginosa BWHPSA011 (Pa011); settings: molar ratio 5:1
T2 sequence (P0DX85 whole entry, looked up): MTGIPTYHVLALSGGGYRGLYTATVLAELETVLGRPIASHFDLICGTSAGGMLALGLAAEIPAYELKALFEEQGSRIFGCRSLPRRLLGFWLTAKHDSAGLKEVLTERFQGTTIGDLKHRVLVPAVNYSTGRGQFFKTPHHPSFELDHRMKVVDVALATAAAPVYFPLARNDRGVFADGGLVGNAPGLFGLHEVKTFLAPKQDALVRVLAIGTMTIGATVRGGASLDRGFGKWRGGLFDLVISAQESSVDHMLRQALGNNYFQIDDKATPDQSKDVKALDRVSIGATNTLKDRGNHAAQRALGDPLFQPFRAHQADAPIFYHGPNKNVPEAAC
Procedure, shortened: (§1)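 Acb2 (E. coli BL21(DE3), 0.2 mM IPTG at OD600 0.8, 18°C 12 h; Ni-NTA, tag removed with Ulp1, Superdex-200) incubated with His-tagged partner protein at 5:1 molar ratio overnight on ice. Gel filtration was on Superdex-200 increase 10/300 GL in 10 mM Tris–HCl pH 8.0, 200 mM NaCl, 5 mM DTT at 0.5 mL/min. Fractions were analysed by SDS-PAGE with Coomassie staining.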

CapV [8] = target: T2, CapV; assay: Fluorogenic biochemical assay for CapV phospholipase activity; set-up: species or system P. aeruginosa BWHPSA011 (Pa011); settings: Acb2 or mutant 32 μM preincubated with 0.8 μM 3’,3’-cGAMP for 10 minutes
CdnA = target: T3, CdnA (Pseudomonas aeruginosa, UniProt P0DX86); assay: Gel filtration assay of Acb2 with CdnA; type: binding, P. aeruginosa BWHPSA011 (Pa011); settings: molar ratio 5:1
T3 sequence (P0DX86 1-380): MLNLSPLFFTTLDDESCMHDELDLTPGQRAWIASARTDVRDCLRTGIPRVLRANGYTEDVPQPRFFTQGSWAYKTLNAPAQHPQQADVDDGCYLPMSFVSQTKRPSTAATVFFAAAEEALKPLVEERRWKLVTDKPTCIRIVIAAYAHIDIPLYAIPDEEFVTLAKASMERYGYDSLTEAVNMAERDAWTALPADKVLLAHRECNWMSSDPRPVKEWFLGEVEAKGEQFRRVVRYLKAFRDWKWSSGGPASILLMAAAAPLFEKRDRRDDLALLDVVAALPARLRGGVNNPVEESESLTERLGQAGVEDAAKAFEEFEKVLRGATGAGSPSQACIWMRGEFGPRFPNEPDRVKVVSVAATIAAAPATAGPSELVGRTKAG
Procedure, shortened: as §1

Cap2 = target: T4, Cap2 (Pseudomonas aeruginosa, UniProt P0DX87); assay: Gel filtration assay of Acb2 with Cap2; type: binding, P. aeruginosa BWHPSA011 (Pa011); settings: molar ratio 5:1
T4 sequence (P0DX87 1-543): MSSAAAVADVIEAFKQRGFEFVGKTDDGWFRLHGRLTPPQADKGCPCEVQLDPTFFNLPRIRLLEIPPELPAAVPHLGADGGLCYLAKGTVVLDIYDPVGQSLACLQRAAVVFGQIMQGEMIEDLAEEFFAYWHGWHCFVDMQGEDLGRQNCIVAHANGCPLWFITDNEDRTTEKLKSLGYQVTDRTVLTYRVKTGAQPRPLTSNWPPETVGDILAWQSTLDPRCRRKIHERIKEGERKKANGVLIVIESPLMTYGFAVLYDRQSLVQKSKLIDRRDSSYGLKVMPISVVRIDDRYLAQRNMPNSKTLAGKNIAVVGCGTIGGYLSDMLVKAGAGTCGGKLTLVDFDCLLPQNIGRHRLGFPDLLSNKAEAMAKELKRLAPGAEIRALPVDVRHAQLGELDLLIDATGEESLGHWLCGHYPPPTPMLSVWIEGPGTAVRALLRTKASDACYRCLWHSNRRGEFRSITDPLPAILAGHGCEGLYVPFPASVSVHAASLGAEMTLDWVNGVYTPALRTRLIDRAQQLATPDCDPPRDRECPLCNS
Procedure, shortened: as §1

CdnA-Cap2 complex = target: T5, CdnA-Cap2 complex (Pseudomonas aeruginosa, UniProt P0DX86+P0DX87, C105A/C479A); assay: Gel filtration assay of Acb2 with CdnA-Cap2 complex; type: binding, P. aeruginosa BWHPSA011 (Pa011); settings: molar ratio 5:1
T5 sequence (P0DX86 1-380): T3 sequence (P0DX86 1-380)
T5 sequence (P0DX87 1-543 C105A/C479A): T4 sequence (P0DX87 1-543) with C105A, C479A
Procedure, shortened: as §1

Chain of Acb2 K26A (A0A1C8HPQ3 whole entry K26A): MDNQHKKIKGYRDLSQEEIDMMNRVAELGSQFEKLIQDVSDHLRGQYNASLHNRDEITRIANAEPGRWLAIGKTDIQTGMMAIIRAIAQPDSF
Chain of Acb2 Y11A (A0A1C8HPQ3 whole entry Y11A): as the sequence (A0A1C8HPQ3 whole entry K26A) above, with Y11A, A26K counted along it

Nc1ncnc2c1ncn2[C@@H]1O[C@@H]2COP(=O)(O)O[C@H]3[C@@H](O)[C@H](n4ccc(=O)[nH]c4=O)O[C@@H]3COP(=O)(O)O[C@H]2[C@H]1O [3’,3’-c-UMP-AMP]
Kd (Acb2 [1]): ~97 nM

Nc1nc2c(ncn2[C@@H]2O[C@@H]3COP(=O)(O)O[C@H]4[C@@H](O)[C@H](n5ccc(=O)[nH]c5=O)O[C@@H]4COP(=O)(O)O[C@H]3[C@H]2O)c(=O)[nH]1 [3’,3’-c-UMP-GMP]
Kd (Acb2 [1]): ~524 nM

O=c1ccn([C@@H]2O[C@@H]3COP(=O)(O)O[C@H]4[C@@H](O)[C@H](n5ccc(=O)[nH]c5=O)O[C@@H]4COP(=O)(O)O[C@H]3[C@H]2O)c(=O)[nH]1 [3’,3’-c-di-UMP]
Kd (Acb2 [1]): ~99 nM

Nc1nc2c(ncn2[C@@H]2O[C@@H]3COP(=O)(O)O[C@H]4[C@@H](O)[C@H](n5cnc6c(N)ncnc65)O[C@@H]4COP(=O)(O)O[C@H]3[C@H]2O)c(=O)[nH]1 [3’,3’-cGAMP]
binding of 3’,3’-cGAMP to Acb2 K26A in vitro (Acb2 K26A): abolished
activation of CapV phospholipase activity (CapV [2]): activated
sequestering of cyclic dinucleotide by Acb2 (HPLC) (Acb2 [3]): depletes detectable
Kd [4]: ~30 nM
binding of 3’,3’-cGAMP to Acb2 Y11A in vitro (Acb2 Y11A): abolished
Kd (Acb2 [1]): ~87 nM
shift of purified Acb2 protein in native gel (Acb2 [5]): significant shift

Nc1ncnc2c1ncn2[C@@H]1O[C@@H]2COP(=O)(O)O[C@H]3[C@@H](O)[C@H](n4cnc5c(N)ncnc54)O[C@@H]3COP(=O)(O)O[C@H]2[C@H]1O [c-di-AMP]
sequestering of cyclic dinucleotide by Acb2 (HPLC) (Acb2 [3]): sequester
Kd (Acb2 [1]): ~66 nM

Nc1nc2c(ncn2[C@@H]2O[C@@H]3COP(=O)(O)O[C@H]4[C@@H](O)[C@H](n5cnc6c(=O)[nH]c(N)nc65)O[C@@H]4COP(=O)(O)O[C@H]3[C@H]2O)c(=O)[nH]1 [c-di-GMP]
sequestering of cyclic dinucleotide by Acb2 (HPLC) (Acb2 [3]): very weak sequestering effect

B1: Acb2 (anti-CBASS 2) from phage PaMx33 (natural protein, Pseudomonas aeruginosa phage PaMx33, UniProt A0A1C8HPQ3 1-93, looked up)
chain: MDNQHKKIKGYRDLSQEEIDMMNRVKELGSQFEKLIQDVSDHLRGQYNASLHNRDEITRIANAEPGRWLAIGKTDIQTGMMAIIRAIAQPDSF
stoichiometry N (crystal structure): 6

B2: long gp24: 94 a.a. version of PaMx41 gp24 (orf24 X37Q), named Acb2 hereafter (protein)
chain: B1 chain
modifications: left off: His6-SUMO, end not stated, cleaved
increase of PaMx41 WT phage titer (Pa011 CBASS immunity): ≥ 4 orders of magnitude

B3: Acb2: phage anti-CBASS protein 2, purified from the naturally CBASS-resistant PaMx33 phage; hexameric cyclic dinucleotide sponge (protein)
chain: B1 chain
modifications: left off: His6-SUMO, end not stated, cleaved
effect on detectable 3’,3’-cGAMP levels [6]: reduced
binding of Acb2 to purified CapV (CapV [7]): did not bind
effect on 3’,3’-cGAMP-activated CapV activity (CapV [8]): abrogated
binding of Acb2 to purified CdnA (CdnA): did not bind
binding of Acb2 to purified Cap2 (Cap2): did not bind
binding of Acb2 to the CdnA-Cap2 complex (CdnA-Cap2 complex): did not bind

Reference: paper PMC9975087 (Cell, 2023)
